Assay [1] has as its system GABA-A receptor; anion channel. Briefly: In vitro insecticidal activity as inhibition of [3H]EBOB binding to Gamma-aminobutyric acid GABA-A receptor of housefly neuronal membranes; IA denotes inactive. Further details: species or system Musca domestica; call rule not given here.
The target in assay [2] is GABA-A receptor; anion channel (Mus musculus) (UniProt Q8BHJ7+P26048+Q8QZW7+P50571+Q9R0Y8+P22723+A2AMW3+P62812+Q9JLF1+P26049+P22933+Q9D6F4+P63080+P27681+P16305). Briefly: Ratio of binding affinity for mouse brain Gamma-aminobutyric acid receptor and housefly Gamma-aminobutyric acid receptor.
Assay [3] in a line: In vivo percent mortality of cyclodiene resistant allele-homozygous CO fleas at 100 mM was determined using contact assay. In kind it is ADME, organism-based. The conditions noted are these: Pulicinae. The essentials: (§1)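 Cat fleas were exposed by contact at 100 mM. The strains were chosen as genetic variants for the cyclodiene resistance allele, to compare insecticidal activity across them. The read-out was percent mortality.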

Assay [4] in a line: In vivo percent mortality of housefly at 100 mM was determined using contact assay. The format is ADME, organism-based. The conditions noted are these: Musca domestica, topical.
Assay [5] is described as follows: In vivo percent mortality of cyclodiene resistant mixed homozygous and heterozygous NC fleas at 100 mM was determined using contact assay. In kind it is ADME, organism-based. The conditions noted are these: Pulicinae. In outline: as §1
Assay [6] deals with GABA-A receptor; anion channel. Briefly: In vitro insecticidal activity as inhibition of [3H]EBOB binding to Gamma-aminobutyric acid GABA-A receptor of housefly neuronal membranes; NI denotes negative inhibition. Further details: species or system Musca domestica.

As usually defined, the mortality is the share of the test organisms that died. Higher therefore signals a strong lethal effect.

Consider `CSc1nn(-c2c(Cl)cc(C(F)(F)F)cc2Cl)c(N)c1-c1cccnc1`, for which the IC50 entry in assay [1] is given as “Not Active”.
Same read-out and setting: under `CSc1nn(-c2c(Cl)cc(C(F)(F)F)cc2Cl)c(N)c1-c1cccc(C(C)C)c1` stands “Not Active”.
Take `CSc1nn(-c2c(Cl)cc(C(F)(F)F)cc2Cl)c(N)c1-c1cccc(C(F)(F)F)c1`: the Selectivity in assay [2] was 5.
On to `COc1cc(-c2c(SC)nn(-c3c(Cl)cc(C(F)(F)F)cc3Cl)c2N)cc(OC)c1OC`, for which the IC50 result in assay [1] is recorded as “Not Active”.
On to `COc1ccc(-c2c(SC)nn(-c3c(Cl)cc(C(F)(F)F)cc3Cl)c2N)cc1OC`, for which, in assay [2], the Selectivity was found to be 2000.
Take `CSc1cc(N)n(-c2c(Cl)cc(C(F)(F)F)cc2Cl)n1`: the mortality at 100000 µM in assay [3] was 4.4%; in assay [4], 42.4%; in assay [5] it was 0%. Also, the Selectivity in assay [2] was determined as 250.
With `CSc1nn(-c2c(Cl)cc(C(F)(F)F)cc2Cl)c(N)c1I`, the Selectivity in assay [2] stood at 43.
On the same count and under the same terms, under `COc1cccc(-c2c(SC)nn(-c3c(Cl)cc(C(F)(F)F)cc3Cl)c2N)c1` stands 346.
`CSc1nn(-c2c(Cl)cc(C(F)(F)F)cc2Cl)c(N)c1-c1ccc(C)s1`: the IC50 entry in assay [1] is reported as “Not Active”.
In the case of `CSc1nn(-c2c(Cl)cc(C(F)(F)F)cc2Cl)c(N)c1-c1ccccc1`, the Selectivity in assay [2] amounted to 4.
On to `CSc1nn(-c2c(Cl)cc(C(F)(F)F)cc2Cl)c(N)c1-c1cncnc1`, for which the IC50 entry in assay [6] is listed as “Not Active”.
Turning to `CSc1nn(-c2c(Cl)cc(C(F)(F)F)cc2Cl)c(N)c1-c1ccc(C#N)cc1`, in assay [2], the Selectivity stood at 666.
For `CSc1nn(-c2c(Cl)cc(C(F)(F)F)cc2Cl)c(N)c1-c1cccs1`, in assay [2], the Selectivity was 44.
On the same count and under the same terms, under `CSc1nn(-c2c(Cl)cc(C(F)(F)F)cc2Cl)c(N)c1-c1ccc(C(C)=O)s1` stands 25; under `CSc1nn(-c2c(Cl)cc(C(F)(F)F)cc2Cl)c(N)c1-c1ccc(Cl)s1`, 434.
For the compound `CSc1nn(-c2c(Cl)cc(C(F)(F)F)cc2Cl)c(N)c1-c1ccc(Cl)cc1`, in assay [1], the IC50 result is “Not Active”.
Consider `C#Cc1c(SC)nn(-c2c(Cl)cc(C(F)(F)F)cc2Cl)c1N`, for which the mortality at 100000 µM was 2.2% in assay [3], 80.1% in assay [4] and 0% in assay [5]. Besides, the Selectivity in assay [2] is > 10000.
For `CSc1nn(-c2c(Cl)cc(C(F)(F)F)cc2Cl)c(N)c1-c1cccc(Cl)c1`, the Selectivity in assay [2] came to 31.
The same measure, in the same setting: under `COc1ccc(-c2c(SC)nn(-c3c(Cl)cc(C(F)(F)F)cc3Cl)c2N)cc1` stands 180.
On to `CSc1nn(-c2c(Cl)cc(C(F)(F)F)cc2Cl)c(N)c1-c1ccccc1C`, for which the mortality at 100000 µM in assay [3] was determined as 60.8%; in assay [4] it was 9.6%; in assay [5] it was 0%. Also, the Selectivity in assay [2] is 400.
With `CSc1nn(-c2c(Cl)cc(C(F)(F)F)cc2Cl)c(N)c1C#N`, the Selectivity in assay [2] was determined as 500.
For `CSc1ccccc1-c1c(SC)nn(-c2c(Cl)cc(C(F)(F)F)cc2Cl)c1N`, the IC50 entry in assay [1] is listed as “Not Active”.
In the case of `CSc1nn(-c2c(Cl)cc(C(F)(F)F)cc2Cl)c(N)c1C(=O)O`, the Selectivity in assay [2] turned out to be 45.
On the same count and under the same terms, under `CSc1nn(-c2c(Cl)cc(C(F)(F)F)cc2Cl)c(N)c1-c1ccc(F)cc1` stands 20.
Same read-out and setting: under `COc1ccc(-c2c(SC)nn(-c3c(Cl)cc(C(F)(F)F)cc3Cl)c2N)c(OC)c1` stands 49.
For `CSc1nn(-c2c(Cl)cc(C(F)(F)F)cc2Cl)c(N)c1-c1ccccc1C(F)(F)F`, the mortality at 100000 µM is 58.7% in assay [3], 3.9% in assay [4] and 0% in assay [5]. For the same compound, the Selectivity in assay [2] stood at 6000.
With `CSc1nn(-c2c(Cl)cc(C(F)(F)F)cc2Cl)c(N)c1-c1ccc(C)cc1`, the Selectivity in assay [2] stood at 66.
Turning to `CSc1nn(-c2c(Cl)cc(C(F)(F)F)cc2Cl)c(N)c1-c1ccc2c(c1)OCO2`, the mortality at 100000 µM in assay [3] stood at 1.4%; in assay [4], 27.6%; in assay [5] it was 0%. For the same compound, in assay [2], the Selectivity turned out to be 64.
Take `CSc1nn(-c2c(Cl)cc(C(F)(F)F)cc2Cl)c(N)c1-c1ccncc1`: the IC50 entry in assay [1] is listed as “Not Active”.
As to `CSc1nn(-c2c(Cl)cc(C(F)(F)F)cc2Cl)c(N)c1-c1cc(C(F)(F)F)cc(C(F)(F)F)c1`, in assay [2], the Selectivity stood at 12.
On to `CSc1nn(-c2c(Cl)cc(C(F)(F)F)cc2Cl)c(N)c1-c1cccc(C(C)(C)C)c1`, for which the IC50 entry in assay [1] is “Not Active”.
Turning to `CSc1nn(-c2c(Cl)cc(C(F)(F)F)cc2Cl)c(N)c1-c1nc(C)no1`, the mortality at 100000 µM in assay [3] was 0%; in assay [4] it was 95.4%; in assay [5], 0%. Further, in assay [2], the Selectivity amounted to 9.
Turning to `CSc1nn(-c2c(Cl)cc(C(F)(F)F)cc2Cl)c(N)c1Br`, the Selectivity in assay [2] came to 2500.
With `CSc1ccc(-c2c(SC)nn(-c3c(Cl)cc(C(F)(F)F)cc3Cl)c2N)cc1`, in assay [2], the Selectivity came out at 230.
Turning to `CSc1nn(-c2c(Cl)cc(C(F)(F)F)cc2Cl)c(N)c1-c1cc(C)cs1`, in assay [1], the IC50 entry was “Not Active”.
With `CSc1nn(-c2c(Cl)cc(C(F)(F)F)cc2Cl)c(N)c1-c1ccc(Br)cc1`, the IC50 result in assay [1] is listed as “Not Active”.
Same read-out and setting: under `CSc1nn(-c2c(Cl)cc(C(F)(F)F)cc2Cl)c(N)c1-c1ccccn1` stands “Not Active”.
On the same count and under the same terms, under `CSc1nn(-c2c(Cl)cc(C(F)(F)F)cc2Cl)c(N)c1-c1ccsc1` stands “Not Active”.
Consider `CSc1nn(-c2c(Cl)cc(C(F)(F)F)cc2Cl)c(N)c1-c1ccc(F)c(Cl)c1`, for which the Selectivity in assay [2] was determined as 4.
For `CSc1nn(-c2c(Cl)cc(C(F)(F)F)cc2Cl)c(N)c1-c1cnccn1`, the mortality at 100000 µM in assay [3] is 77.4%; in assay [4] it was 0%; in assay [5], 89.9%. The Selectivity in assay [2] was determined as 45.
Regarding `CSc1nn(-c2c(Cl)cc(C(F)(F)F)cc2Cl)c(N)c1-c1ccc(C(C)C)cc1`, the IC50 entry in assay [1] is recorded as “Not Active”.
As to `CCOC(=O)c1c(SC)nn(-c2c(Cl)cc(C(F)(F)F)cc2Cl)c1N`, the Selectivity in assay [2] turned out to be 400.
In the case of `CSc1nn(-c2c(Cl)cc(C(F)(F)F)cc2Cl)c(N)c1-c1ccccc1F`, the IC50 result in assay [1] is reported as “Not Active”.
`CSc1nn(-c2c(Cl)cc(C(F)(F)F)cc2Cl)c(N)c1Cl`: the mortality at 100000 µM in assay [3] stood at 32.3%; in assay [4], 92.8%; in assay [5], 3.3%. Besides, the Selectivity in assay [2] came to 210.

Source of the values: ChEMBL document CHEMBL1137880, “Synthesis and GABA receptor potency of 3-thiomethyl-4-(hetero)aryl-5-amino-1-phenylpyrazoles” (Bioorg Med Chem Lett, 2004).
